Source: the EternaBench riboswitch data

Legend:
MS2 coat protein [1] = assay: apparent Kd, MS2 coat protein; higher = weaker binding; RNA-MaP array
Method in brief: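 Designs measured on fewer than 10 clusters were excluded from the data. The rest were RNAs transcribed from sequenced DNA templates on an Illumina sequencing chip and incubated at room temperature, with or without input ligand, with fluorescently labeled MS2 coat protein at 1.5 nM to 3 μM for 0.8–1.5 h at the lowest to 10–20 min at the highest concentrations. Apparent Kd is the median of the per-cluster binding-curve fits.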

MS2 coat protein [2] = assay: apparent Kd, MS2 coat protein; higher = weaker binding; RNA-MaP array; FMN 200 µM where present
Method in brief: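 The apparent Kd comes from binding curves fitted cluster by cluster, filtered, and summarised as a median. Those curves followed SNAP-549-labelled MS2 coat protein from 0.7 or 1.5 nM, doubling to 3 µM, on Illumina sequencing-chip clusters where stalled E. coli RNA polymerase had transcribed the designs, without and then with constant ligand. The buffer was 100 mM Tris-HCl pH 7.5, 80 mM KCl, 4 mM MgCl2, BSA, DTT, yeast tRNA and Tween-20, and green signal was normalised to red-channel RNA signal and control-cluster median Fmax.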

[3] = designed as: OFF switch for flavin mononucleotide, no ligand
[4] = ligand present: flavin mononucleotide, designed as: OFF switch for flavin mononucleotide
[5] = designed as: ON switch for flavin mononucleotide, no ligand
[6] = ligand present: flavin mononucleotide, designed as: ON switch for flavin mononucleotide

Sequence: ACAGGUAGAGGAUAUCGUGAAAGUCACAUGAGGAUCACCCAUGUGGUAAGCAUGUACGCCCGAGAAGGCUAACCGC
- apparent Kd (MS2 coat protein [1]; [3]): 7.57 nM
- apparent Kd (MS2 coat protein [1]; [4]): 12.4 nM

Sequence: UACAUGAGGAUCACCCAUGUCUCUAGUCGUUUUUGUUAGAAUAGAAGGAGUCGCAUAAAGCAUAACUAGGAUAUAUUCUUGUUU
- apparent Kd (MS2 coat protein [1]; [5]): 16.3 nM
- apparent Kd (MS2 coat protein [1]; [6]): 11.6 nM

Sequence: GUGUACUUUGAAGGAUAUAACGGCGGCAUUUUCUUAGAAGGUCAAGGGACAUGAGGAUCACCCAUGUUAACAUUGGUUCUAACA
- apparent Kd (MS2 coat protein [1]; [3]): 10.6 nM
- apparent Kd (MS2 coat protein [1]; [4]): 17.5 nM

Sequence: CGCUGUUGGCAGGAUAUAUUCGCAGCCCAGGCAAUAGAAGGGCCGACAUGAGGAUCACCCAUGUGUCUACAGGG
- apparent Kd (MS2 coat protein [1]; [3]): 117 nM
- apparent Kd (MS2 coat protein [1]; [4]): 341 nM

Sequence: CUUCAGGGUGCGGCCGCCACUUAUUAGGUGCUUGCGACGCCAGCACAUGAGGAUCACCCAUGUUCAAGGACCGGGCACCACCUUU
- apparent Kd (MS2 coat protein [1]; designed as: ON switch for tryptophan, no ligand): 11.5 nM
- apparent Kd (MS2 coat protein [1]; ligand present: tryptophan, designed as: ON switch for tryptophan): 12.6 nM

Sequence: AAAGCCUUUCUAGGAUAUCAAUACAGUCGUGGUUGAGAAGGAGAAACUGCGUUCUAGACAUGAGGAUCACCCAUGUCCUCAAUG
- apparent Kd (MS2 coat protein [1]; [5]): 98.6 nM
- apparent Kd (MS2 coat protein [1]; [6]): 71.9 nM

Sequence: AUCUAGUGCCUCAAGGAUAUGCACAGAGAGACAUGAGGAUCACCCAUGUAACAAGCAUGCUCAACGCAGAAGGUGACACUUAAGAU
- apparent Kd (MS2 coat protein [1]; [5]): 39.2 nM
- apparent Kd (MS2 coat protein [1]; [6]): 12.7 nM

Sequence: AUUUAAAAGUUAGGAUAUCUCAUCAGCUCAAUAGAUGACAUGAGGAUCACCCAUGUGACCAAAGGAGAGAAGGAACUCAUAAUG
- apparent Kd (MS2 coat protein [1]; [3]): 65.1 nM
- apparent Kd (MS2 coat protein [1]; [4]): 31.4 nM

Sequence: UGAUUACAUGAGGAUCACCCAUGUGACUACGCCUCAGGAUAUGAUGACAAAUUCUAGAAGUCAGAAGGGAGUUUGU
- apparent Kd (MS2 coat protein [1]; [5]): 29.1 nM
- apparent Kd (MS2 coat protein [1]; [6]): 21.3 nM

Sequence: GCCAUCGCAUGAGGAUAUGCUCCGGUUUCCGGAGCAGAAGGCAUGUCGUAAGACAUGAGGAUCACCCAUGUAGUUAAGAUGGCA
- apparent Kd (MS2 coat protein [2]; [5]): 1100 nM
- apparent Kd (MS2 coat protein [2]; [6]): 54.7 nM

Sequence: GAUUCGGGAGGAUAUACAUGAGGAUCACCCAUGUAUAUAUAAUAUAUUAAAUUAUCAUGUAGAAGGUUUGGGUC
- apparent Kd (MS2 coat protein [2]; [3]): 24.2 nM
- apparent Kd (MS2 coat protein [2]; [4]): 23.4 nM

Sequence: AUAUACUUUCGAGGAUAUCGGUGAUAAAUUUUACGAGAAGGCGAUAAAAGAUAUAAUCUUAUAGACAUGAGGAUCACCCAUGUA
- apparent Kd (MS2 coat protein [2]; [5]): 30.3 nM
- apparent Kd (MS2 coat protein [2]; [6]): 28 nM

Sequence: CGCUAUGACAUAGGAUAUUGGUACAUGAGGAUCACCCAUGUCAACCAUGAAGCUCGAUUUGUUGACAAGAAGGAUGUGGUAGCG
- apparent Kd (MS2 coat protein [2]; [5]): 6.65 nM
- apparent Kd (MS2 coat protein [2]; [6]): 7.63 nM

Sequence: UUGGUGUCAGGAUAUGCUUAAUGUGUUUUAUUAUAAUAUAUACAUGAGGAUCACCCAUGUAGAAGGGACGUUGU
- apparent Kd (MS2 coat protein [2]; [3]): 60.6 nM
- apparent Kd (MS2 coat protein [2]; [4]): 53.2 nM

Sequence: AUAAUUAAUGCAGGAUAUCAGCACGUGUAGUGCUGAGAAGGGCACAUGAGGAUCACCCAUGUGAUCAAUUAAUAUUAAUAUUAU
- apparent Kd (MS2 coat protein [2]; [3]): 61 nM
- apparent Kd (MS2 coat protein [2]; [4]): 275 nM

Sequence: CGCCUGUAAGGAUAUUAGUAGUAGUCAGAAAAGACUAUUACUGAGAAGGUACAUGAGGAUCACCCAUGUUGGCG
- apparent Kd (MS2 coat protein [2]; [3]): 15.3 nM
- apparent Kd (MS2 coat protein [2]; [4]): 20.4 nM

Sequence: GCACGACAUGUAGGAUAUCGAGCGCCGGGCGCUCGAGAAGGACAUGAGGAUCACCCAUGUAUUCUGAGUGACCGAGGUCGUUGC
- apparent Kd (MS2 coat protein [2]; [3]): 47.9 nM
- apparent Kd (MS2 coat protein [2]; [4]): 431 nM

Sequence: AAAAGAACGGCAGGAUAUGCAAGCACUGACCUCCCAAAAUAAAGAAACAUGAGGAUCACCCAUGUGCAGAAGGGCCAAAAGUGC
- apparent Kd (MS2 coat protein [2]; [3]): 13.6 nM
- apparent Kd (MS2 coat protein [2]; [4]): 12.3 nM

Sequence: GCAUAUCAGGGAGGAUAUGACAUGAGGAUCACCCAUGUAAUUAUGGCUCUGUCAGAAGGCCCAUCGUCAGUAUAGUGACGAGAC
- apparent Kd (MS2 coat protein [2]; [3]): 375 nM
- apparent Kd (MS2 coat protein [2]; [4]): 137 nM

Sequence: GAUUAACAUGAGGAUCACCCAUGUGAGGAUAUGGAAUGGCUCAUUGUUUGAUUUCCGUCUAGAAGGCACAUCUU
- apparent Kd (MS2 coat protein [2]; [3]): 174 nM
- apparent Kd (MS2 coat protein [2]; [4]): 160 nM

Sequence: GGUUAUUGCAAGGAUAUGCUUAUUUGAGAAAUUGCAGAAGGUGCAACAUGAGGAUCACCCAUGUUGGAUGGGUU
- apparent Kd (MS2 coat protein [2]; [3]): 65.2 nM
- apparent Kd (MS2 coat protein [2]; [4]): 278 nM

Sequence: UUUUUUUACUAGGAUAUCAGAGUCGAAAGACUCUGAGAAGGAGUAACAUGAGGAUCACCCAUGUGUCCUUUUUU
- apparent Kd (MS2 coat protein [2]; [3]): 20.1 nM
- apparent Kd (MS2 coat protein [2]; [4]): 49.3 nM

Sequence: GUGUCUAACUAGAAGGCCGAUAGCAAAGCUAUCGGAGGAUAUGGGUUCCGGAAACGGACAUGAGGAUCACCCAUGUGGCACAAA
- apparent Kd (MS2 coat protein [2]; [5]): 103 nM
- apparent Kd (MS2 coat protein [2]; [6]): 13.8 nM

Sequence: AAUGUUUUCAUAGGAUAUUGACAUUUAUUUAUUCAAGAAGGAUGAUUACAUGAGGAUCACCCAUGUUAAAAUGGAUUAACUAGU
- apparent Kd (MS2 coat protein [2]; [3]): 54.4 nM
- apparent Kd (MS2 coat protein [2]; [4]): 162 nM

Sequence: UGUCGGAACAGAGGAUAUUACAUGAGGAUCACCCAUGUAUGAACCAAUAGCUGGAAACAGCAAUGUAAGAAGGCUGCUCCGACA
- apparent Kd (MS2 coat protein [2]; [3]): 11.9 nM
- apparent Kd (MS2 coat protein [2]; [4]): 147 nM

Sequence: UGUCGGAGCAGAGGAUAUUACAUGAGGAUCACCCAUGUAUGAACCAAUAGCUGGACACAGCAAUGUAAGAAGGCUGCUCCGACA
- apparent Kd (MS2 coat protein [2]; [3]): 11.4 nM
- apparent Kd (MS2 coat protein [2]; [4]): 133 nM

Sequence: GAUUGACGACAAUUACAUGAGGAUCACCCAUGUUGUAGUAUGCAGGAUAUGUGGUAUAUUAUUUAACAGAAGGGCAAUAAUUUU
- apparent Kd (MS2 coat protein [2]; [5]): 81 nM
- apparent Kd (MS2 coat protein [2]; [6]): 42.4 nM
